FGF22 binding – shifts melting point of recombinant human FGF22 | Q9HCT0 | recombinant FGF22 thermal shift, SYPRO orange fluorescence; percent of sucrose octasulfate shift, DMSO zero | activity (Tm shift, normalised), % at 9.99 µM | 340,000 compounds, 1.5% hits | AID 651658;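 active = mean Tm shift, scaled 0 neutral to 100 positive control, at about 1.3% or above, every replicate too, limit read from the data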
Casp6 inh – inhibitors of human caspase-6; purified caspase-6, Z-VEID-R110 cleavage fluorescence; inhibition, % at 12.5 µM; 350,000 compounds, 0.53% hits; P55212;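 active = mean inhibition across replicates at least about 35%, with every replicate also reaching that limit, limit read from the data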
UCH37 inh – blocks the human deubiquitinase UCH37. purified proteasome/UCH37, Ub-AMC cleavage fluorescence. inhibition, % (no concentration beside the values). 330,000 compounds, 0.33% hits. AID 588478;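 active = mean inhibition over replicate wells above about 20%, limit read from the data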
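Material: human UCH37 enzyme supplied as purified proteasome complex. Measure: % inhibition of Ub-AMC cleavage fluorescence. Medium: pH 7.4 Tris-HCl (50 mM) with ovalbumin, ATP-MgCl2, DTT. Times: 30 min preincubation with enzyme, 25 min cleavage at room temperature. Detection: AMC fluorescence intensity at 355/460 nm.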
SIRT5 block – blocks human SIRT5 desuccinylation of peptide; Q9NXA8; Purified SirT5, succinyl-peptide AMC, trypsin-coupled fluorescence; inhibition, % at 15 µM; 330,000 compounds, 1.1% hits; in the data active = inhibition above about 15%
Target sequence (Q9NXA8 whole entry, looked up): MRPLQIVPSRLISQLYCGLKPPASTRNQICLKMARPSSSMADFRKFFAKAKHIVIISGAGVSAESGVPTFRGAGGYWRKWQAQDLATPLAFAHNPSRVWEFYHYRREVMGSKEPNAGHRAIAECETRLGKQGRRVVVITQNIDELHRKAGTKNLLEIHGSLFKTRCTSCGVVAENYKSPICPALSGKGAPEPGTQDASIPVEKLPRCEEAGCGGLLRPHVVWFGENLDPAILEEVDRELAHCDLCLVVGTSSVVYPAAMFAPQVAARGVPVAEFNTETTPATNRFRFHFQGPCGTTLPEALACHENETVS
NSD2 inh – NSD2 (human) methyltransferase inhibition | NSD2 peptide methylation, AlphaScreen, 120 min | 310,000 compounds, 0.54% hits | O96028 | inhibition, % at 12.5 µM | AID 743445; in the data active = inhibition above about 50%
Hits are given with their value; i = inactive; nt = not tested or not shown. Rows were chosen to be rich in hits. Some 2.6% of all compounds tested hit in one or more screens of this group.

SMILES | FGF22 binding | Casp6 inh | UCH37 inh | SIRT5 block | NSD2 inh
O=C1NC(=O)N(Cc2ccccc2)C(=O)/C1=C\c1ccco1 | i | 63.0 | i | 25.0 | i
CCCC1(CC(C)C)C(=O)NC(=S)NC1=O | i | i | nt | nt | i
CCOC(=O)[C@]12Cc3cc4ccccc4cc3[C@H]1N(Cc1ccccc1)C(=O)c1cc(OC)ccc12 | i | i | nt | i | nt
COc1ccc(C[C@H]2NC[C@H](O)[C@H]2OC(C)=O)cc1 | i | i | i | i | nt
COc1ccc(CN2C(=O)NC(=O)/C(=C/c3cc(OC)c(OC)c(OC)c3)C2=O)cc1 | i | i | i | i | i
Cc1cccc(S(=O)(=O)N2[C@@H]3Cn4c(ccc(-c5ccccc5)c4=O)[C@H]2[C@@H](C(=O)O)[C@@H]3CO)c1 | i | i | nt | i | nt
COc1ccc(C2C3C=CC(C3)C2C(=O)O)cc1 (stereo not given) | 43.5 | i | nt | nt | i
Cn1c(=O)c2c(nc(N/N=C/c3c(O)n(-c4ccccc4)c(=S)[nH]c3=O)n2C)n(C)c1=O | nt | nt | 21.4 | nt | i
CN1CC(C(=O)c2ccccc2)C(C(=O)c2ccccc2)C1 (stereo not given) | nt | nt | i | nt | i
COC(=O)[C@H]1[C@H](CO)[C@H]2Cn3c(ccc(-c4cncnc4)c3=O)[C@@H]1N2S(=O)(=O)c1ccccc1C | i | i | nt | i | nt
O=C1OCCC1C(=O)c1ccccc1 (stereo not given) | 43.5 | i | nt | nt | i
CC(Cl)(Cl)C(=NP(=S)(N1CCOCC1)N1CCOCC1)N1CCOCC1 | nt | nt | i | nt | nt
OC(CCNCCc1c[nH]c2ccccc12)C(F)(F)Cl (stereo not given) | 43.6 | i | i | i | i
O=C1OCCN1N=Cc1ccc([N+](=O)[O-])o1 | nt | nt | i | nt | nt
Cn1cccc1/C=C1\C(=O)NC(=O)N(Cc2ccccc2)C1=O | i | i | i | i | i
OC(CNCCc1c[nH]c2ccccc12)C(F)(F)F (stereo not given) | nt | i | i | i | i
O=C(CN1CC(c2ccccc2)CC1=O)NCc1ccc(F)cc1 (stereo not given) | 43.3 | i | i | i | nt
COc1ccc(C(=O)NN=CC23CC[C@@H](O)CC2(O)CC[C@@H]2[C@@H]3CCC3(C)C(C4=CC(=O)OC4)CCC23O)cc1 (stereo not given in full) | nt | nt | i | nt | nt
CC(C)(C)C(=O)c1cn(CC(=O)NCc2ccco2)c2ccccc12 | i | i | i | 17.0 | i
O=C(O)Cn1cc(/C=C2\C(=O)NC(=O)N(Cc3ccco3)C2=O)c2ccccc21 | i | 74.5 | i | i | i
O=C(O)c1cccc2c1NC(c1cccc([N+](=O)[O-])c1)C1CC(Sc3ccccc3[N+](=O)[O-])C(Cl)C21 (stereo not given) | i | 54.2 | i | i | i
COc1cccc(NC(=O)CN2CC(c3ccccc3)CC2=O)c1 (stereo not given) | i | i | i | i | nt
CCCCC1(CCC)C(=O)NC(=S)NC1=O | 42.9 | i | i | nt | i
O=C(Cc1ccncc1)N1CCCCN2[C@H](C1)[C@@H](c1ccc(C#Cc3ccccc3F)cc1)[C@@H]2CO | i | i | nt | i | nt
COc1ccccc1C=NN=C(N)N[N+](=O)[O-] | nt | nt | i | nt | nt
SMILES | FGF22 binding | Casp6 inh | UCH37 inh | SIRT5 block | NSD2 inh
CCOC(=O)[C@]12Cc3cc4ccccc4cc3[C@H]1N(Cc1ccccc1)C(=O)c1ccccc12 | i | i | nt | 26.8 | nt
CC(CC(c1ccccc1)c1c(O)c2ccccc2oc1=O)=NNC(N)=S (stereo not given) | nt | nt | i | nt | nt
COc1ccc(CN2C(=O)NC(=O)/C(=C/c3ccoc3)C2=O)cc1 | i | 67.4 | i | 20.9 | i
Cc1ccccc1C(=O)NN=Cc1ccc(Sc2ccccn2)o1 | nt | nt | i | nt | nt
O=C1NC(=O)N(Cc2ccco2)C(=O)/C1=C/c1cccn1CCOc1ccccc1Cl | i | 58.5 | nt | nt | i
O=C(NCC1=C(c2ccc3ccccc3c2)C[C@@H]2CC[C@H]1N2Cc1ccco1)c1ccncc1 | i | i | nt | 24.9 | nt
NC(=S)/N=C/c1c(O)[nH]c(=O)[nH]c1=O | 42.9 | i | nt | i | i
Cc1cccc(OP(N)(N)=O)c1C | 43.5 | i | i | i | i
O=C(N/N=C/c1c(O)n(Cc2ccco2)c(=O)[nH]c1=O)c1ccccc1O | i | i | i | 15.3 | i
CCCCC(=O)N/N=C/c1c(O)n(Cc2ccco2)c(=O)[nH]c1=O | nt | nt | i | nt | i
O=C1NC(=O)N(Cc2ccc(F)cc2)C(=O)/C1=C\C=C\c1ccco1 | i | i | i | i | i

Bioassay records (PubChem BioAssay)
